Source: article PMC5508980 (Molecular nutrition & food research, 2017)
Structures can show the parent of a compound that is named as a salt.

Key:
Type in all cases: biochemical
recombinant HDAC3 = recombinant HDAC3 (Homo sapiens, UniProt O15379); assay: Recombinant HDAC activity assay; conditions: for remaining activity at 50 µM: 2 h, read-out: % HDAC activity, Class I HDACs, 3
recombinant HDAC8 = target: T1, recombinant HDAC8 (Homo sapiens, UniProt Q9BY41); assay: Recombinant HDAC activity assay; conditions: for remaining activity at 50 µM: 2 h, read-out: % HDAC activity, Class I HDACs, 8; for % HDAC activity, Class I HDACs, 8: recombinant protein incubated with 50 µM compound, 2 hrs
T1 sequence (Q9BY41 1-377): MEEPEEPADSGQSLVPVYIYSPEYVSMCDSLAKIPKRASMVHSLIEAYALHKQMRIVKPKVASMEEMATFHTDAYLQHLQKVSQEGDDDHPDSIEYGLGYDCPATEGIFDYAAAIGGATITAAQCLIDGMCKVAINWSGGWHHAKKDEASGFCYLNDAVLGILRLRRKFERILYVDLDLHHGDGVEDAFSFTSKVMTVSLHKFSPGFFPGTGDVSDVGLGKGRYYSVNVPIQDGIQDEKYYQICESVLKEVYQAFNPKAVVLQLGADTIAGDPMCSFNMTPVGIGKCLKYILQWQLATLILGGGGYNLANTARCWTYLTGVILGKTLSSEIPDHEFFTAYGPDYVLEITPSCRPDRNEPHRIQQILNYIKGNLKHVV

recombinant HDAC2 = recombinant HDAC2 (Homo sapiens, UniProt Q92769); assay: Recombinant HDAC activity assay; conditions: for remaining activity at 50 µM: 2 h, read-out: % HDAC activity, Class I HDACs, 2
recombinant HDAC2, sequence (Q92769 whole entry): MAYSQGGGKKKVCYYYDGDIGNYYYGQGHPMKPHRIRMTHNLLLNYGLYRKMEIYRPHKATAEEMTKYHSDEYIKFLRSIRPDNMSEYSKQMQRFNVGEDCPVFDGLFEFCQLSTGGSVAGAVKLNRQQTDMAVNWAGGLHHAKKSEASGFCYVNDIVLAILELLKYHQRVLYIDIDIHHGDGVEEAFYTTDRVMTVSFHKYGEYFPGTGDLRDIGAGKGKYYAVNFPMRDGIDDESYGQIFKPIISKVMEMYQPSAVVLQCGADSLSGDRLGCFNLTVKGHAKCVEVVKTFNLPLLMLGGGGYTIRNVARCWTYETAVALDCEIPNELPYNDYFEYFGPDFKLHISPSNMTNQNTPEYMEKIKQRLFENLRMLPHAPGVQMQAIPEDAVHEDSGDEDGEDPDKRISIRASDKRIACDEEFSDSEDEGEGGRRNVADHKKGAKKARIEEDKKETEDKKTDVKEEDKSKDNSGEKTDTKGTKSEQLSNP

recombinant HDAC5 = recombinant HDAC5 (Homo sapiens, UniProt Q9UQL6); assay: Recombinant HDAC activity assay; conditions: for remaining activity at 50 µM: 2 h, read-out: % HDAC activity, Class IIa HDACs, 5
recombinant HDAC5, sequence (Q9UQL6 whole entry): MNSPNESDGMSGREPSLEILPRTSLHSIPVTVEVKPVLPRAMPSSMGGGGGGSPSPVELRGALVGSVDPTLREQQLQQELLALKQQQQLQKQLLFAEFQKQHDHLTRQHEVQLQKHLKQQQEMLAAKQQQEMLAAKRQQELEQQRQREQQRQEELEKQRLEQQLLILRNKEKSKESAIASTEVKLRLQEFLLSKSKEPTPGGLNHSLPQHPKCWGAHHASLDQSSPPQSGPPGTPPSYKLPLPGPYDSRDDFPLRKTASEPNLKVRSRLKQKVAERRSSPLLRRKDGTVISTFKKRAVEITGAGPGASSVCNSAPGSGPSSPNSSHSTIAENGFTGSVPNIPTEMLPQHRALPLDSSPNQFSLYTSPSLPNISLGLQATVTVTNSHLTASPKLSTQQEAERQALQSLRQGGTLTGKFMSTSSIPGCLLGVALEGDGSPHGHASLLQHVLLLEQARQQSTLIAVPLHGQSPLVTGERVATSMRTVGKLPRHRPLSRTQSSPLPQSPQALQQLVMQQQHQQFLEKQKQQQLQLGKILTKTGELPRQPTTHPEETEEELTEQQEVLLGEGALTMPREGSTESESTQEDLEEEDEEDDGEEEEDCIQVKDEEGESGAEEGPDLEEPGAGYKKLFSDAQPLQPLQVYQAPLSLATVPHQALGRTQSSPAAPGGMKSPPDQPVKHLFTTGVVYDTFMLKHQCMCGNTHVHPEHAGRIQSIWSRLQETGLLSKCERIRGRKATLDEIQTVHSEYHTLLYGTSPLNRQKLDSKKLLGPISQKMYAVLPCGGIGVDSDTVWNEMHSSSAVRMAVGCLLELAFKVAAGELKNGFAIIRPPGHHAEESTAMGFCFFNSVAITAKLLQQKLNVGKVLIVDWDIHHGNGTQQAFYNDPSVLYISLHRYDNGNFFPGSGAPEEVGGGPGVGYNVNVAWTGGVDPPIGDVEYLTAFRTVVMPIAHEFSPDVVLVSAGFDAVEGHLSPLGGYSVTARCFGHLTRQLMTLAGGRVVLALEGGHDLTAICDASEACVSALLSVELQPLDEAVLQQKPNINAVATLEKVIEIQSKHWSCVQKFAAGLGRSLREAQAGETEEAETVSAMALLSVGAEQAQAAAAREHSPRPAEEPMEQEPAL

recombinant HDAC10 = target: T2, recombinant HDAC10 (Homo sapiens, UniProt Q969S8); assay: Recombinant HDAC activity assay; conditions: for remaining activity at 50 µM: 2 h, read-out: % HDAC activity, Class IIb HDACs, 10
T2 sequence (Q969S8 1-669): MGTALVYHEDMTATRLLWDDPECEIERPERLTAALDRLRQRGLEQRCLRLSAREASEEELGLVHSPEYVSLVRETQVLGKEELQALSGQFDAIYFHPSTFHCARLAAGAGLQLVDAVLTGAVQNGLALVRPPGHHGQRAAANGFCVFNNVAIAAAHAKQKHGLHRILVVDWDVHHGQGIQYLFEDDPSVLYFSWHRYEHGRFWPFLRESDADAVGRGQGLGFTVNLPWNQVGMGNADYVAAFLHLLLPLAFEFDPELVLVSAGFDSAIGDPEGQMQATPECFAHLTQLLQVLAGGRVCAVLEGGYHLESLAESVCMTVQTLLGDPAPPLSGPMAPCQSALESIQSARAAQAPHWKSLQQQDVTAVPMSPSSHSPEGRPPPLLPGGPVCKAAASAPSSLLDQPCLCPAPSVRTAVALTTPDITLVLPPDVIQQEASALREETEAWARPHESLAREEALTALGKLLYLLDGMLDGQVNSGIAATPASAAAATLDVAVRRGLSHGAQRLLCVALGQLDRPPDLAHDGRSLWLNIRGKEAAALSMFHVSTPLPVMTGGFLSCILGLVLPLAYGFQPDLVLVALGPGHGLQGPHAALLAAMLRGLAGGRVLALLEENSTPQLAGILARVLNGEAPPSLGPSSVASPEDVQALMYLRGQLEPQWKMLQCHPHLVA

recombinant HDAC9 = recombinant HDAC9 (Homo sapiens, UniProt Q9UKV0); assay: Recombinant HDAC activity assay; conditions: for remaining activity at 50 µM: 2 h, read-out: % HDAC activity, Class IIa HDACs, 9
recombinant HDAC9, sequence (Q9UKV0 whole entry): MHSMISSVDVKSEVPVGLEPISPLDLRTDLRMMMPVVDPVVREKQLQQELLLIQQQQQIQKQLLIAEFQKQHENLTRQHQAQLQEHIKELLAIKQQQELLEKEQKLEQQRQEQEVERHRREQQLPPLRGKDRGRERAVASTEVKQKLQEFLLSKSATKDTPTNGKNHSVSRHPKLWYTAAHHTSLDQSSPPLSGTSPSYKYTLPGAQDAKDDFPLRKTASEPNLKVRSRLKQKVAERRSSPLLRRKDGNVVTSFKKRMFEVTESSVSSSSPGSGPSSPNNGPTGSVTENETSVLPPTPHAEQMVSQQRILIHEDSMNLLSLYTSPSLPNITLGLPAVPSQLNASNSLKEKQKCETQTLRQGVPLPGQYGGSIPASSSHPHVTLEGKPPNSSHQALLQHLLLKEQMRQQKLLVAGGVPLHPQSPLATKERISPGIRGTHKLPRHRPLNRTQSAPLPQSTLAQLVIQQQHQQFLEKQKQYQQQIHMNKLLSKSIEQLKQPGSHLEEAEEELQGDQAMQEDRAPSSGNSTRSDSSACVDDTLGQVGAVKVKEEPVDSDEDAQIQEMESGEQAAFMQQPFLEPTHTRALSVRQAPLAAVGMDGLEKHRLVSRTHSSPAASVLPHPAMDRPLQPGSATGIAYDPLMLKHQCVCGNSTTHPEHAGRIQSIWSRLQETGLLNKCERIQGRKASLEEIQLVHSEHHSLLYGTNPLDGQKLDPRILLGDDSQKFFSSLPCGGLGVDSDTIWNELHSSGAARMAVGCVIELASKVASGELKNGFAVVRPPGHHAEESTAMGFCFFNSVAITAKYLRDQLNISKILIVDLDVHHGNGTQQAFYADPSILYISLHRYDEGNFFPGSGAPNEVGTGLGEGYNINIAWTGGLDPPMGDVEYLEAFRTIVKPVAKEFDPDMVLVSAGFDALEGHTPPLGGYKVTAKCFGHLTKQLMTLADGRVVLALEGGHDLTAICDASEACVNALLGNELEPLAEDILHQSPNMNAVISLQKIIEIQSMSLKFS

recombinant HDAC1 = recombinant HDAC1 (Homo sapiens, UniProt Q13547); assay: Recombinant HDAC activity assay; conditions: for remaining activity at 50 µM: 2 h, read-out: % HDAC activity, Class I HDACs, 1
recombinant HDAC1, sequence (Q13547 whole entry): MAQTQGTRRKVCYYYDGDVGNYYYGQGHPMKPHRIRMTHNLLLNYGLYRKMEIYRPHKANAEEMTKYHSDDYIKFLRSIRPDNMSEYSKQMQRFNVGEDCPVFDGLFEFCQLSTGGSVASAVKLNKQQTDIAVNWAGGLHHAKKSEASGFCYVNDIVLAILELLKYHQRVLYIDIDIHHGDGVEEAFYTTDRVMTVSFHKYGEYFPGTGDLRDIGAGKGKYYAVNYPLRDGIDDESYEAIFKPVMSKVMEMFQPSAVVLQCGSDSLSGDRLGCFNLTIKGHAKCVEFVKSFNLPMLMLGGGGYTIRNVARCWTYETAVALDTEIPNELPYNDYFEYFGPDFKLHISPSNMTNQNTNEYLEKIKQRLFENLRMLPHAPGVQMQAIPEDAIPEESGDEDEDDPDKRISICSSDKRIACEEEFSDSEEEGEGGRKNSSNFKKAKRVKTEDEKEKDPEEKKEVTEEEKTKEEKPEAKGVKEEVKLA

recombinant HDAC7 = target: T3, recombinant HDAC7 (Homo sapiens, UniProt Q8WUI4); assay: Recombinant HDAC activity assay; conditions: for % HDAC activity, Class IIa HDACs, 7: recombinant protein incubated with 50 µM compound, 2 hrs
T3 sequence (Q8WUI4 1-952): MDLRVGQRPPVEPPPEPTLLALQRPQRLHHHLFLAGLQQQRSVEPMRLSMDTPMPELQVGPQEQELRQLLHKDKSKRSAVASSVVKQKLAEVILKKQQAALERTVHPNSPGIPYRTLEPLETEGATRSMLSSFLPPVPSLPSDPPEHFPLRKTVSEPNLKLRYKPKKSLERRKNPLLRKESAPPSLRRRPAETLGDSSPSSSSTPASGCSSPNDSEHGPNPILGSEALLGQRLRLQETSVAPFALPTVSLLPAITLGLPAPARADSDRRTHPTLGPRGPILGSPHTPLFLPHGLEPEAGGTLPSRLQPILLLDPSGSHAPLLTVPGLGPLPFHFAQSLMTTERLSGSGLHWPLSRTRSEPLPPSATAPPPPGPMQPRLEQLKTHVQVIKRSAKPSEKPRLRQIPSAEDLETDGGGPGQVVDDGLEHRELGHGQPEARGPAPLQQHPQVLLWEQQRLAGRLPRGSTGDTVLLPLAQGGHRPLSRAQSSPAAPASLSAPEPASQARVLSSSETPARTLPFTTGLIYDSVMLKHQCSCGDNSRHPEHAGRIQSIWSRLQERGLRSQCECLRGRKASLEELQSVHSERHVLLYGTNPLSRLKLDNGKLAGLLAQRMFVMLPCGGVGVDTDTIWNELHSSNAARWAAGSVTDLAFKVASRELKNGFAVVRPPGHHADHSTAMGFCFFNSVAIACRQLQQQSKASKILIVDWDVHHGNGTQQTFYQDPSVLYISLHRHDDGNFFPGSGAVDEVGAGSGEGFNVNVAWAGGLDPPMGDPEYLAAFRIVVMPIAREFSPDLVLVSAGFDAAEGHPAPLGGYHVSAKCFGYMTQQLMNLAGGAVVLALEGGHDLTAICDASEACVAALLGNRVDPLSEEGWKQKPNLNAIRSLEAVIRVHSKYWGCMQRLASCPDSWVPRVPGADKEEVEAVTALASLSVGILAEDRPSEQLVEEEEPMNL

recombinant HDAC6 = target: T4, recombinant HDAC6 (Homo sapiens, UniProt Q9UBN7); assay: Recombinant HDAC activity assay; conditions: 2 h, read-out: % HDAC activity, Class IIb HDACs, 6
T4 sequence (Q9UBN7 1-1215): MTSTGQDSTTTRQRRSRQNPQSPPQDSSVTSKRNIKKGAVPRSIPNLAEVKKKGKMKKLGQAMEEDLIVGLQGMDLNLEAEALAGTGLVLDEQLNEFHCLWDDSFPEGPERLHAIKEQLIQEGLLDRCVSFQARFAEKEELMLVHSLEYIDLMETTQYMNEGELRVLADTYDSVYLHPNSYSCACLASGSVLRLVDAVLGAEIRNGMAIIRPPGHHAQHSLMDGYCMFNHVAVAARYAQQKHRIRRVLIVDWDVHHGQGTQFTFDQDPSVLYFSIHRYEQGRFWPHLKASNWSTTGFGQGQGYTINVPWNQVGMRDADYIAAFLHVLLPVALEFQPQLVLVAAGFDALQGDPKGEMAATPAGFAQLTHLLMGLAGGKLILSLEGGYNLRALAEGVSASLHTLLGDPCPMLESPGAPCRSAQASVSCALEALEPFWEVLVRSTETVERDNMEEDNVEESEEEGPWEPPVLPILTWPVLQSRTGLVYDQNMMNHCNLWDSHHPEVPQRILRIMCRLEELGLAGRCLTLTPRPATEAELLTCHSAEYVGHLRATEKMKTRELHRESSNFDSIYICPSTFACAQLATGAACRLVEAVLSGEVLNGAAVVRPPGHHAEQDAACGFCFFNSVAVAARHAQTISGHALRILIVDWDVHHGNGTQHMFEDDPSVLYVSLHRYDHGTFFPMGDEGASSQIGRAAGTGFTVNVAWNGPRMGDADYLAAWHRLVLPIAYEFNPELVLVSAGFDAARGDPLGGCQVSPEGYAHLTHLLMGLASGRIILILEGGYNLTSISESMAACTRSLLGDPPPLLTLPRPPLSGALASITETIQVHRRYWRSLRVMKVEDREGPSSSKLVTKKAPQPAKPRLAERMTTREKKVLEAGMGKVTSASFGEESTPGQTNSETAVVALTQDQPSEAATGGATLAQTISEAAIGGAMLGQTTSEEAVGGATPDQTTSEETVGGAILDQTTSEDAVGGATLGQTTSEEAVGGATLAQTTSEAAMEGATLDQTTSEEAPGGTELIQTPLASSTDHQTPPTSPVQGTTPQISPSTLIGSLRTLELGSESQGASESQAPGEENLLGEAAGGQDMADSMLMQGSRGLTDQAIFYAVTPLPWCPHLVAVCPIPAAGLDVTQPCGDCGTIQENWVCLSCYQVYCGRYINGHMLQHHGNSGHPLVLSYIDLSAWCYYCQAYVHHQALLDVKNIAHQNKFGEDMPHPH

[1] = test system: HDAC activity in bovine cardiac tissue; assay: Natural product library screen with class-selective HDAC substrates; conditions: 2 hours treatment
Outline: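 The screen covered 131 natural compounds against bovine cardiac tissue lysate at 30 µg protein/well in PBS (pH 7.4 lysis buffer with Triton X-100 and NaCl). Test compound for 2 h, then separate class I, IIa or IIb fluorogenic acyl-lysine-AMC substrates for 2 h at 37 °C. Developer (Triton X-100, 3 µM TSA, 0.75 mg/ml trypsin) for 20 min; fluorescence read at 360/460 nm.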

recombinant HDAC4 = recombinant HDAC4 (Homo sapiens, UniProt P56524); assay: Recombinant HDAC activity assay; conditions: recombinant protein incubated with 50 µM compound, 2 hrs
recombinant HDAC4, sequence (P56524 whole entry): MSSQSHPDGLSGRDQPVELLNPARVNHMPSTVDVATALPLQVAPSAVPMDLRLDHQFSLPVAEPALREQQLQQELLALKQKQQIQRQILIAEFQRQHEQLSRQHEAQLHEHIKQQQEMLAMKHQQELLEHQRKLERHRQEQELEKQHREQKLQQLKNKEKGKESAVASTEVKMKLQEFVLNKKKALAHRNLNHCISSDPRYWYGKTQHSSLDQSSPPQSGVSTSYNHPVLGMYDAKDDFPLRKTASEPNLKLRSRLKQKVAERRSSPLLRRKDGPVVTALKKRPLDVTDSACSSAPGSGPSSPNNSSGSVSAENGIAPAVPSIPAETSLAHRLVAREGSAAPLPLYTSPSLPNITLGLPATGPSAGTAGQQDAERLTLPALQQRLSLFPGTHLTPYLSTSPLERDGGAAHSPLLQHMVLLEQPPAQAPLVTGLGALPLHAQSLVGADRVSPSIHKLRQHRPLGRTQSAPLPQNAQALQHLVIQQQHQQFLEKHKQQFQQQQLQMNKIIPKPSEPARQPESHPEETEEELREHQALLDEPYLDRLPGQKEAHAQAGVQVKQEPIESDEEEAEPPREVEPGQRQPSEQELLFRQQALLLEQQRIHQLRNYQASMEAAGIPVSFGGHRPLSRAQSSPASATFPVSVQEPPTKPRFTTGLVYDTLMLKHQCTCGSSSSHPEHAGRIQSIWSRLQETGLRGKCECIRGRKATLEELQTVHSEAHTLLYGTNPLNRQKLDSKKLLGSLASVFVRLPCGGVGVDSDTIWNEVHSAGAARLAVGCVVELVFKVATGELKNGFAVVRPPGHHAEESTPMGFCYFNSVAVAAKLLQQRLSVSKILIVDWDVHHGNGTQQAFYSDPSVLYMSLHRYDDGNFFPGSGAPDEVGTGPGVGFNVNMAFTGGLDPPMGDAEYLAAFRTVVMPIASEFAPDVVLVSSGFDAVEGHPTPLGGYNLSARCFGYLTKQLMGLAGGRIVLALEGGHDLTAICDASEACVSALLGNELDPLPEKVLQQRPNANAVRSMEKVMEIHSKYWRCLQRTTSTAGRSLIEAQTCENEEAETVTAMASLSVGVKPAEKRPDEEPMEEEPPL

[2] = recombinant protein incubated with 50 µM compound, 2 hrs

recombinant HDAC3, sequence (O15379 whole entry): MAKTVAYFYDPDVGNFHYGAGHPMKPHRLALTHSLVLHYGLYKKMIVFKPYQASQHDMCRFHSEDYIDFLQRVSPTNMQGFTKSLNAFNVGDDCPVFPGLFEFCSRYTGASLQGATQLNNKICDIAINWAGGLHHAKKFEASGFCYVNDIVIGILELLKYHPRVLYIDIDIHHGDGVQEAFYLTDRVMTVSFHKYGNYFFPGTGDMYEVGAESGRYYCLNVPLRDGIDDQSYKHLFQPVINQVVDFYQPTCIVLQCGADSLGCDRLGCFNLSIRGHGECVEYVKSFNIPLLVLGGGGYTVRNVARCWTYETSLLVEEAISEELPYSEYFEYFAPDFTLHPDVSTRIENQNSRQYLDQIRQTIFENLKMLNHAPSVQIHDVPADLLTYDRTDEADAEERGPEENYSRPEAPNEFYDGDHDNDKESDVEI
recombinant HDAC3, sequence (Q9Y618 395-489 partner limits assumed): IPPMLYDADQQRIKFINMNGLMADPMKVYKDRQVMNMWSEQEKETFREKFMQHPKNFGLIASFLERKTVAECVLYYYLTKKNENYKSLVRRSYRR

remaining activity at 50 µM (recombinant HDAC3)	remaining activity at 50 µM (recombinant HDAC8)	remaining activity at 50 µM (recombinant HDAC2)	remaining activity at 50 µM (recombinant HDAC5)	remaining activity at 50 µM (recombinant HDAC10)	remaining activity at 50 µM (recombinant HDAC9)	remaining activity at 50 µM (recombinant HDAC1)	% HDAC activity, Class IIa HDACs, 7 (recombinant HDAC7)	SMILES	further results
82.5%	81.9%	73.9%	73.4%	86.3%	92.5%	90%		O=C1c2c(O)cc(O)cc2O[C@H](c2cc(O)c(O)c(O)c2)[C@H]1O [Dihydromyricetin]	remaining activity at 50 µM (recombinant HDAC7; 2 h, read-out: % HDAC activity, Class IIa HDACs, 7): 94%
48.3%	46.8%	70.3%		45%		50.5%		COc1ccc2cc3[n+](cc2c1OC)CCc1cc2c(cc1-3)OCO2 [Berberine HCl, berberine hydrochloride]	remaining activity at 50 µM (recombinant HDAC6): 60.9%
59.2%			76.6%		66.1%		-	O=c1cc(-c2ccccc2)oc2cc(O)c(O)c(O)c12 [Baicalein]	
51.4%	52.8%	49.5%	59.5%	55.9%	52.3%	60.7%	-	O=c1cc(-c2ccc(O)c(O)c2)oc2cc(O)cc(O)c12 [Luteolin]	catalytic HDAC activity across class I, IIa and IIb substrates, effect in words [1]: dose-dependent pan-HDAC inhibition
66.9%	68.7%	71.7%	73.5%	71.6%	70.6%	72.8%	-	O=c1c(O)c(-c2ccc(O)cc2)oc2cc(O)cc(O)c12 [Kaempferol]	
56.6%	58.4%	58.7%		67%		61.5%	-	O=C1Nc2ccccc2/C1=C1/Nc2ccccc2C1=O [Indirubin]	remaining activity at 50 µM (recombinant HDAC6): 65.7%
81.7%	78.3%	72.9%	81.8%	84.7%	91.5%	89%	-	O=C(O)[C@H]1O[C@@H](Oc2cc3oc(-c4ccccc4)cc(=O)c3c(O)c2O)[C@H](O)[C@@H](O)[C@@H]1O [Baicalin]	remaining activity at 50 µM (recombinant HDAC6): 86.2%
59.9%	60.2%		65.1%	63.4%	77%	68%	-	O=c1c(O)c(-c2cc(O)c(O)c(O)c2)oc2cc(O)cc(O)c12 [Myricetin]	catalytic HDAC activity across class I, IIa and IIb substrates, effect in words [1]: pan-HDAC inhibition
							-	O=C(O)/C=C/c1ccc(O)c(O)c1 [Caffeic acid]	
							-	O.O=c1c(O)c(-c2ccc(O)cc2O)oc2cc(O)cc(O)c12 [Morin hydrate]	% HDAC activity, Class I HDACs, 3 (recombinant HDAC3; [2]): 56.0%; % HDAC activity, Class I HDACs, 8 (recombinant HDAC8): 49.3%; % HDAC activity, Class I HDACs, 2 (recombinant HDAC2; [2]): 43.3%; % HDAC activity, Class IIa HDACs, 5 (recombinant HDAC5; [2]): 56.7%; % HDAC activity, Class IIa HDACs, 9 (recombinant HDAC9; [2]): 56.1%; % HDAC activity, Class I HDACs, 1 (recombinant HDAC1; [2]): 62.3%
							-	O=C(O[C@@H]1Cc2c(O)cc(O)cc2O[C@@H]1c1cc(O)c(O)c(O)c1)c1cc(O)c(O)c(O)c1 [EGCG, epigallocatechin gallate]	% HDAC activity, Class I HDACs, 8 (recombinant HDAC8): 89.1%; % HDAC activity, Class IIb HDACs, 10 (recombinant HDAC10; [2]): 91.2%; % HDAC activity, Class IIa HDACs, 4 (recombinant HDAC4): 82.5%
